The results in this text go back to ChEMBL document CHEMBL1137225, “Synthesis of analogues of Congo red and evaluation of their anti-prion activity” (2004).

Format in all cases: functional
Assay [1] addresses Major prion protein (Mus musculus) (UniProt P04925). In words: Inhibition of PrP-res formation in SMB (Scrapie mouse brain) cells at 10 uM. The essentials: (§1)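 Persistently scrapie-infected mouse SMB cells in 199 medium with 10% FCS, 5% newborn calf serum, 37 °C, 5% CO2; plated at 50% confluency, attached 24 h, then given fresh medium with compound diluted from 10 mM DMSO stock for 4 days. Lysates digested with proteinase K (80 μg/mL, 1 h, 37 °C); PrP-res detected by DR1 western blot, ECL, densitometry.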

Assay [2] can be described thus: Compound was tested for the inhibition of PrP-res formation in SMB cells at 50 uM. To be noted: Mus musculus. The essentials: as §1
The target in assay [3] is Major prion protein (Mus musculus) (UniProt P04925). In words: Inhibition of PrPC polymerization by PrP-res at 100 uM. Also noted: scale not given: the % may be the effect or the level left. The essentials:
(§2)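 Substrate recombinant mouse PrP refolded without metal ions (50 μg), preincubated with compound (100 μM) in 500 μL H2O pH 6.5 for 30 min; seeded with aged Mn2+-refolded mouse PrP (10 μg). Turbidity read at 325 nm (5-mm cuvette) immediately and after 5 min; absorbance increase expressed as percentage of DMSO control.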

The nature of assay [4]: Effective dose required for the inhibition of PrP-res formation in SMB cells; value ranges from 25-50 nM. To be noted: Mus musculus, read-out: ED50 (the source's name). A digest of the protocol:
as §1

Assay [5] in a line: Compound was tested for the ability to inhibit the polymerization of PrPC by PrP-res at 100 uM; value ranges from 17-50 %. Set-up: scale not given: the % may be the effect or the level left. A digest of the protocol: as §2
A short description of assay [6]: Compound was tested for the inhibition of PrP-res formation in SMB cells at 2 uM. To be noted: Mus musculus. The essentials:
as §1

Major prion protein (Mus musculus), sequence (P04925 whole entry): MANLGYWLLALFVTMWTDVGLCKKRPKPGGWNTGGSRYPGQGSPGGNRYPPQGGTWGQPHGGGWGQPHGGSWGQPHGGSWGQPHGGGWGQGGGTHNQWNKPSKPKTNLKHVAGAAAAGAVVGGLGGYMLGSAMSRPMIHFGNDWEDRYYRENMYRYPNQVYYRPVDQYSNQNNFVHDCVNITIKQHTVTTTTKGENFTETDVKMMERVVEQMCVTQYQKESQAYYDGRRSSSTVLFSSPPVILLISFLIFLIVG

Consider `COc1ccc(C(=O)O)cc1NS(=O)(=O)c1ccc(-c2ccc(S(=O)(=O)Nc3cc(C(=O)O)ccc3OC)cc2)cc1`, for which the inhibition result in assay [1] was “Negative”. Also, the inhibition at 50 µM in assay [2] was 33%. The compound also returned a Control in assay [3] of 62%.
As for `COC(=O)c1ccc(NC(=O)c2ccc(-c3ccc(C(=O)Nc4ccc(C(=O)OC)cc4O)cc3)cc2)c(O)c1`, the EC50 in assay [4] amounted to 0.05 µM. In addition, the inhibition entry in assay [1] was “Positive”. In assay [5], this compound gave a Control of 50%.
Take `COC(=O)c1ccc(/N=C/c2ccc(-c3ccc(/C=N/c4ccc(C(=O)OC)cc4O)cc3)cc2)c(O)c1`: the inhibition result in assay [1] was “Negative”. In assay [2], the inhibition at 50 µM was 53%. Also, the Control in assay [3] was determined as 49%.
With `Oc1ccc(/C=C/c2ccc(/C=C/c3ccc(O)cc3)cc2)cc1`, in assay [6], the inhibition at 2 µM was determined as 5%.

The inhibition is the share of the control response that was lost under treatment.
